Assay results: ChEMBL document CHEMBL2311525, “Design, synthesis, and pharmacological properties of new heteroarylpyridine/heteroarylpyrimidine derivatives as CB(2) cannabinoid receptor partial agonists” (J Med Chem, 2013)

What was measured:
Cannabinoid receptor 2 [1] = target: T1, Cannabinoid receptor 2 (Homo sapiens, UniProt P34972); assay: Displacement of [3H]CP-55,940 from human recombinant CB2 receptor expressed in CHO cell membranes after 60 mins by scintillation counting analysis
[2] = target: Cannabinoid receptor 1 (Rattus norvegicus) (UniProt P20272); assay: Displacement of [3H]CP-55,940 from Sprague-Dawley rat brain CB1 receptor at 1 to 10000 nM by scintillation counting analysis
Sequence of Cannabinoid receptor 1 (Rattus norvegicus) (P20272 whole entry): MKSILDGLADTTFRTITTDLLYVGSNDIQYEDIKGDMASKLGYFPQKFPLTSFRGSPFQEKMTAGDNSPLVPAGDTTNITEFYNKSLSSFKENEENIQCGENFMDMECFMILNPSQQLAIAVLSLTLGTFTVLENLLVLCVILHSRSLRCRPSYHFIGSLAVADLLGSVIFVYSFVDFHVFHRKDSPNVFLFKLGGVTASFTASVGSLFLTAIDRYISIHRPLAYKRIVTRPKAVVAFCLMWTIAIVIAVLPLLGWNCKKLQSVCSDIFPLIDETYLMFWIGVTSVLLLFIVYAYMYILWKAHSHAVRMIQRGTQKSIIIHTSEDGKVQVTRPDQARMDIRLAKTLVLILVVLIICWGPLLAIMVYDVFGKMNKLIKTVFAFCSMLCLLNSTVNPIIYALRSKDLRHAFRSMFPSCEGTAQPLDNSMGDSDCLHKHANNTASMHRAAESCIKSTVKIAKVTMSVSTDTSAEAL
In short: (§1)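 Male Sprague-Dawley rat brain membranes, prepared by spinning at 2000g and then 40000g, in 50 mM Tris-HCl with 1 mM EDTA, 3 mM MgCl2 and 0.5% fatty-acid-free BSA, pH 7.4. Incubated with 1.0 nM [3H]CP-55,940, 40 μg protein/100 μL and test compound at 1 nM–10 μM. Filtered on GF/C. Ki by Cheng–Prusoff, n = 4.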

Cannabinoid receptor 1 [3] = target: T2, Cannabinoid receptor 1 (Homo sapiens, UniProt P21554); assay: Displacement of [3H]CP-55,940 from human recombinant CB1 receptor expressed in CHO cell membranes at 1 to 10000 nM after 90 mins by scintillation counting analysis
T2 sequence (P21554 whole entry): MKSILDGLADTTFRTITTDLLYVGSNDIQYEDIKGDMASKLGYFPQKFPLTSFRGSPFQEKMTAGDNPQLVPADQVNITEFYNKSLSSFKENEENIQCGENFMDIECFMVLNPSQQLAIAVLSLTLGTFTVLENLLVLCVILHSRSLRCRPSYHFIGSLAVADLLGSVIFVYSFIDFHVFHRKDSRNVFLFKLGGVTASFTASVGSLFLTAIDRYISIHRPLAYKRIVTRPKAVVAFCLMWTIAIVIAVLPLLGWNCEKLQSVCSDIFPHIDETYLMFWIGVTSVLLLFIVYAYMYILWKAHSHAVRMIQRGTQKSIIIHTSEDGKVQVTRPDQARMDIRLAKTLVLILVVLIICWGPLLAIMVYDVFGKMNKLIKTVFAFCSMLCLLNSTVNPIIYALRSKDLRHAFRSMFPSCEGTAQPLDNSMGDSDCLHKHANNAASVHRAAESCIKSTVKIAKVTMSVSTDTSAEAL
In short: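 Membranes from CHO cells expressing hCB1, spun at 100000g, in 50 mM Tris-HCl with 0.5% BSA, 5 mM MgCl2 and 2.5 mM EDTA, pH 7.4. Incubated with 0.5 nM [3H]CP-55,940 and compound at 1 nM–10 μM for 90 min at 30 °C. Filtered on GF/C and counted. Ki by Cheng–Prusoff, n = 4.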

[4] = target: T3, Cannabinoid receptor 2 (Rattus norvegicus) (UniProt Q9QZN9); assay: Displacement of [3H]CP-55,940 from Sprague-Dawley rat spleen CB2 receptor at 1 to 10000 nM by scintillation counting analysis
T3 sequence (whole entry): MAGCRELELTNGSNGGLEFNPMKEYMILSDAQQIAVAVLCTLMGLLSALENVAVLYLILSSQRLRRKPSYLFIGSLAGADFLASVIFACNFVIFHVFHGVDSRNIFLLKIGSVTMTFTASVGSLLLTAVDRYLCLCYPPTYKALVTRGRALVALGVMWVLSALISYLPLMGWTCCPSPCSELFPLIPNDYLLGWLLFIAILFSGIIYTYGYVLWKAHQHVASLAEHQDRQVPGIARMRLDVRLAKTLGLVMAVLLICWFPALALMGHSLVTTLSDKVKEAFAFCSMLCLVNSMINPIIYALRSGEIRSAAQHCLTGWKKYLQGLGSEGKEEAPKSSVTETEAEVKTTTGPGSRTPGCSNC
In short: as §1, with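 “rat spleen” for “rat brain”, “with 0.5” for “with 1.0”, “[3H]CP-55,940, 80” for “[3H]CP-55,940, 40”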

Cannabinoid receptor 1 [5] = target: T2, Cannabinoid receptor 1; assay: Displacement of [3H]CP-55,940 from human recombinant CB1 receptor expressed in CHO cell membranes after 90 mins by scintillation counting analysis
Cannabinoid receptor 2 [6] = target: T1, Cannabinoid receptor 2; assay: Displacement of [3H]CP-55,940 from human recombinant CB2 receptor expressed in CHO cell membranes at 1 to 10000 nM after 60 mins by scintillation counting analysis
In short: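 Membranes from CHO cells expressing hCB2, spun at 100000g, in 50 mM Tris-HCl with 0.5% BSA, 5 mM MgCl2 and 1 mM EDTA, pH 7.4. Incubated with 0.5 nM [3H]CP-55,940 and compound at 1 nM–10 μM for 60 min at 30 °C. Filtered on GF/C and counted. Ki by Cheng–Prusoff, n = 4.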

Cannabinoid receptor 2 [7] = target: T4, Cannabinoid receptor 2 (Rattus norvegicus, UniProt Q9QZN9); assay: Displacement of [3H]CP-55,940 from Sprague-Dawley rat spleen CB2 receptor by scintillation counting analysis
T4 sequence (Q9QZN9 whole entry): T3 sequence (whole entry)
In short: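 Male Sprague-Dawley rat spleen membranes, prepared by spinning at 2000g and then 40000g, in 50 mM Tris-HCl with 1 mM EDTA, 3 mM MgCl2 and 0.5% fatty-acid-free BSA, pH 7.4. Filtered on GF/C.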

Cannabinoid receptor 1 [8] = target: Cannabinoid receptor 1 (Rattus norvegicus, UniProt P20272); assay: Displacement of [3H]CP-55,940 from Sprague-Dawley rat brain CB1 receptor by scintillation counting analysis; in short: as §1
Sequence of Cannabinoid receptor 1 (Rattus norvegicus, UniProt P20272) (P20272 whole entry): as the sequence (P20272 whole entry) above

Cannabinoid receptor 2 [9] = target: T1, Cannabinoid receptor 2; assay: Agonist activity at human CB2 receptor expressed in CHO cells assessed as forskolin-stimulated [3H]cyclic-AMP accumulation by scintillation counting analysis relative to WIN 55,212-2; assay type: functional, cell-based
In short: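 CHO cells stably expressing human CB2, 1 × 10^6 cells/assay, in buffered saline (10 mM MgCl2, 5 mM glucose, 5 mM HEPES, pH 7.4, 37 °C) with 0.5 mM Ro 20-1724. Preincubated 10 min at 37 °C, then tested with 1 μM forskolin. Stopped with cold 6% TCA and ether-extracted. cAMP read by [3H]cAMP competition binding to beef adrenal binding protein with charcoal separation.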

Cannabinoid receptor 2 [10] = target: T1, Cannabinoid receptor 2; assay: Agonist activity at human CB2 receptor expressed in CHO cells assessed as forskolin-stimulated [3H]cyclic-AMP accumulation by scintillation counting analysis; assay type: functional, cell-based
Homo sapiens = species on record: Homo sapiens; assay: Selectivity ratio of Ki for CB1 receptor (unknown origin) to Ki for CB2 receptor (unknown origin)

T1 sequence (P34972 whole entry): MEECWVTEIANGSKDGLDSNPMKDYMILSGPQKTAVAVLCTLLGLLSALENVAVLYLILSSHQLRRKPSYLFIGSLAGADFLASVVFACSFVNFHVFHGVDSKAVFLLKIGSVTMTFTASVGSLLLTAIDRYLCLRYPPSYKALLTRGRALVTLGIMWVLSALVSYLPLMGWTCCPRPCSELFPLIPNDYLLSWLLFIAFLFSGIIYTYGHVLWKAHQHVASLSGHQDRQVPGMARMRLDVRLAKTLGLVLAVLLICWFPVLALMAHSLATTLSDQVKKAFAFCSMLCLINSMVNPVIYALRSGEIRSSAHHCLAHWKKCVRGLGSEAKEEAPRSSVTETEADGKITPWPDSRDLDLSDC

SMILES: Cc1nn(C)c2c1c(=O)c(C(=O)NC1CCCCC1)cn2CCN1CCOCC1
- Ki (Cannabinoid receptor 2 [1]): > 10 µM
- inhibition [2]: 13%
- inhibition (Cannabinoid receptor 1 [3]): 16%
- inhibition [4]: 32%
- Ki (Cannabinoid receptor 1 [5]): > 10 µM
- inhibition (Cannabinoid receptor 2 [6]): 36%
- Ki (Cannabinoid receptor 2 [7]): > 10 µM
- Ki (Cannabinoid receptor 1 [8]): > 10 µM

SMILES: Cc1ccc(Cn2cc(C(=O)NC3CCCCC3)c(=O)c3c(C)nn(C)c32)cc1
- Ki (Cannabinoid receptor 2 [1]): > 10 µM
- inhibition [2]: 38%
- inhibition (Cannabinoid receptor 1 [3]): 35%
- inhibition [4]: 29%
- Ki (Cannabinoid receptor 1 [5]): > 10 µM
- inhibition (Cannabinoid receptor 2 [6]): 33%
- Ki (Cannabinoid receptor 2 [7]): > 10 µM
- Ki (Cannabinoid receptor 1 [8]): > 10 µM

SMILES: CCOCCn1cc(C(=O)NC2CCCCC2)c(=O)c2c(C)nn(C)c21
- Ki (Cannabinoid receptor 2 [1]): > 10 µM
- inhibition [2]: 10%
- inhibition (Cannabinoid receptor 1 [3]): 14%
- inhibition [4]: 1%
- Ki (Cannabinoid receptor 1 [5]): > 10 µM
- inhibition (Cannabinoid receptor 2 [6]): 1%
- Ki (Cannabinoid receptor 2 [7]): > 10 µM
- Ki (Cannabinoid receptor 1 [8]): > 10 µM

SMILES: C=CCn1cc(C(=O)NC2CCCCC2)c(=O)c2c(C)nn(C)c21
- Ki (Cannabinoid receptor 2 [1]): > 10 µM
- inhibition [2]: 27%
- inhibition (Cannabinoid receptor 1 [3]): 34%
- inhibition [4]: 46%
- Emax (Cannabinoid receptor 2 [9]): 58%
- Ki (Cannabinoid receptor 1 [5]): > 10 µM
- inhibition (Cannabinoid receptor 2 [6]): 42%
- EC50 (Cannabinoid receptor 2 [10]): 0.587 µM
- Ki (Cannabinoid receptor 2 [7]): > 10 µM
- Ki (Cannabinoid receptor 1 [8]): > 10 µM

SMILES: Cc1nn(C)c2c1c(=O)c(C(=O)NC1CCCCC1)cn2CCCCC#N
- Ki (Cannabinoid receptor 2 [1]): > 10 µM
- inhibition [2]: 25%
- inhibition (Cannabinoid receptor 1 [3]): 28%
- inhibition [4]: 5%
- Ki (Cannabinoid receptor 1 [5]): > 10 µM
- inhibition (Cannabinoid receptor 2 [6]): 11%
- Ki (Cannabinoid receptor 2 [7]): > 10 µM
- Ki (Cannabinoid receptor 1 [8]): > 10 µM

SMILES: CCCCCn1cc(C(=O)Nc2ccc(OC)cc2)c(=O)c2c(C)nn(C)c21
- Ki (Cannabinoid receptor 2 [1]): > 10 µM
- inhibition [2]: 46%
- inhibition (Cannabinoid receptor 1 [3]): 38%
- inhibition [4]: 24%
- Ki (Cannabinoid receptor 1 [5]): > 10 µM
- inhibition (Cannabinoid receptor 2 [6]): 33%
- Ki (Cannabinoid receptor 2 [7]): > 10 µM
- Ki (Cannabinoid receptor 1 [8]): > 10 µM

SMILES: CCCCCn1cc(C(=O)Nc2ccc(F)cc2)c(=O)c2c(C)nn(C)c21
- Ki (Cannabinoid receptor 2 [1]): > 10 µM
- inhibition [2]: 48%
- inhibition (Cannabinoid receptor 1 [3]): 44%
- inhibition [4]: 27%
- Ki (Cannabinoid receptor 1 [5]): > 10 µM
- inhibition (Cannabinoid receptor 2 [6]): 37%
- Ki (Cannabinoid receptor 2 [7]): > 10 µM
- Ki (Cannabinoid receptor 1 [8]): > 10 µM

SMILES: CCCCCCC(C)(C)c1cc(OC)c([C@@H]2C=C(CO)[C@H]3C[C@@H]2C3(C)C)c(OC)c1
- Ratio Ki (Homo sapiens): 400

SMILES: CCCCCn1cc(C(=O)NC2CCCCCC2)c(=O)c2c(-c3ccccc3)nn(C)c21
- Ki (Cannabinoid receptor 2 [1]): > 10 µM
- inhibition [2]: 1%
- inhibition (Cannabinoid receptor 1 [3]): 1%
- inhibition [4]: 1%
- Ki (Cannabinoid receptor 1 [5]): > 10 µM
- inhibition (Cannabinoid receptor 2 [6]): 1%
- Ki (Cannabinoid receptor 2 [7]): > 10 µM
- Ki (Cannabinoid receptor 1 [8]): > 10 µM

SMILES: CCCCCn1cc(C(=O)NC2CCCCC2)c(=O)c2c(-c3ccccc3)nn(C)c21
- Ki (Cannabinoid receptor 2 [1]): > 10 µM
- inhibition [2]: 18%
- inhibition (Cannabinoid receptor 1 [3]): 23%
- inhibition [4]: 1%
- Ki (Cannabinoid receptor 1 [5]): > 10 µM
- inhibition (Cannabinoid receptor 2 [6]): 1%
- Ki (Cannabinoid receptor 2 [7]): > 10 µM
- Ki (Cannabinoid receptor 1 [8]): > 10 µM
